Assay results from PMC3690701 (Bioorganic & medicinal chemistry, 2011).

Experiments:
[1] = target: human Pgp (Homo sapiens, UniProt P08183); conditions: for logIC50: fitted parameter±standard error, GraphPad Prism, R123 efflux, MDCKII-MDR1
[2] = type: in vivo, rat
[3] = plasma protein binding by ultrafiltration; type: in vitro ADME, rat; conditions: 30 min at 37°C, n=3
Summary of the method: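 Fresh plasma from naïve rats was incubated with the 18F-labelled tracer for 30 min at 37°C. Bound and free tracer were then separated by ultrafiltration through centrifugal filter devices.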

[4] = system: Pgp/BCRP at the BBB; experiment: small-animal PET of [18F]4b in rats before/after unlabelled 1; type: in vivo, rat; conditions: 25 min after tracer injection, scanned 2 h after 1 (5 mg/kg), p=0.0002
Summary of the method: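 Naïve rats were kept under isoflurane (2.5% induction, 1.5–2% maintenance) at about 38°C, with femoral artery and vein catheters. The tracer was given as an i.v. bolus (33±3 MBq) in saline/EtOH/PEG300 (50/15/35). Arterial samples were gamma-counted, and whole-brain TACs were expressed as SUV. Groups were compared by 2-tailed Student's t-test.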

[5] = system: human BCRP; conditions: 3H-labelled tariquidar 1 nM, reversed by fumitremorgin C; cited from earlier work
[6] = system: Pgp/BCRP at the BBB; conditions: mouse brain, unlabelled 1 0.1-10 mg/kg i.v.; cited from earlier work
[7] = system: Pgp; conditions: cited from earlier work

human Pgp, sequence (P08183 whole entry): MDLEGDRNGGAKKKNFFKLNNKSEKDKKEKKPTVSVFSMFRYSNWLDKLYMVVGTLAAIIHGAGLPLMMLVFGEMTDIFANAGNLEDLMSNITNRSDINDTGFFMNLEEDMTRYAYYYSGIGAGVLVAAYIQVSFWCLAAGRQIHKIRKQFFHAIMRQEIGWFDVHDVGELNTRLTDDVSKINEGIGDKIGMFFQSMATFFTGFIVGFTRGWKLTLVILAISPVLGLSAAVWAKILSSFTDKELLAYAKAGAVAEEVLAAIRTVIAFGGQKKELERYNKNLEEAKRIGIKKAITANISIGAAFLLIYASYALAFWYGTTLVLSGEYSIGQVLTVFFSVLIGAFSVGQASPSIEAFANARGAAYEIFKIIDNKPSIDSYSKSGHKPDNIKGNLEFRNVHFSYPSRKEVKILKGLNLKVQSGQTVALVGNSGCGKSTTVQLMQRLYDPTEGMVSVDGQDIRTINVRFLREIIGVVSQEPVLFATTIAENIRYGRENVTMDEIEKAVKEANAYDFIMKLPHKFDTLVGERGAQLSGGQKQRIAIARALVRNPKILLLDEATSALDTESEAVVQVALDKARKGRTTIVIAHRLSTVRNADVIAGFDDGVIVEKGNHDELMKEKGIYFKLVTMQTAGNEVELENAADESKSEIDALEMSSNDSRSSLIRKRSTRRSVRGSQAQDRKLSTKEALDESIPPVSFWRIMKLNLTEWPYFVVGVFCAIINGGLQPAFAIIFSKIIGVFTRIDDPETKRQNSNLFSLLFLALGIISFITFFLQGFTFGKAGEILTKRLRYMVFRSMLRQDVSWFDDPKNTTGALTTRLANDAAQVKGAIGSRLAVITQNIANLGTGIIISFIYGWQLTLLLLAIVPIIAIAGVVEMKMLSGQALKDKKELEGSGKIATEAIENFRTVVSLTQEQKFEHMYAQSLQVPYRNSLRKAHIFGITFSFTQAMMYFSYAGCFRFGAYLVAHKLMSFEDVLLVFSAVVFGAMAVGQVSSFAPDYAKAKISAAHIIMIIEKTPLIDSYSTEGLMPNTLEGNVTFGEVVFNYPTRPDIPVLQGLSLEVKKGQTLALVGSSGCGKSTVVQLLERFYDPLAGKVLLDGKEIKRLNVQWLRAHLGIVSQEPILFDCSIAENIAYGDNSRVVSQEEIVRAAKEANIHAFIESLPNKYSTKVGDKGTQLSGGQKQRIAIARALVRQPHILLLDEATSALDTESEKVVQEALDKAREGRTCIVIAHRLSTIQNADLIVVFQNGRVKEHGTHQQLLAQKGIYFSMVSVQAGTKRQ

COc1cc2c(cc1OC)CN(CCc1ccc(NC(=O)c3ccc(Cl)c4c(=O)c5cccc(OC)c5[nH]c34)cc1)CC2 [4a, 1-Chloro-N-(4-(2-(6,7-dimethoxy-1,2,3,4-tetrahydroisoquinolin-2-yl)ethyl)phenyl)-5-methoxyacridone-4-carboxamide]
logIC50 [1]: 0.58±0.04

COc1cc2c(cc1OC)CN(CCc1ccc(NC(=O)c3cc(Cl)cc4c(=O)c5cccc(OC)c5[nH]c34)cc1)CC2 [4d, 2-Chloro-N-(4-(2-(6,7-dimethoxy-1,2,3,4-tetrahydroisoquinolin-2-yl)ethyl)phenyl)-5-methoxyacridone-4-carboxamide]
logIC50 [1]: 0.14±0.08

COc1cc2c(cc1OC)CN(CCc1ccc(NC(=O)c3ccc([N+](=O)[O-])c4c(=O)c5cccc(OC)c5[nH]c34)cc1)CC2 [4c, N-(4-(2-(6,7-dimethoxy-1,2,3,4-tetrahydroisoquinolin-2-yl)ethyl)phenyl)-5-methoxy-1-nitroacridone-4-carboxamide]
logIC50 [1]: 0.21±0.07

COc1cc2c(cc1OC)CN(CCc1ccc(NC(=O)c3cc(F)cc4c(=O)c5cccc(OC)c5[nH]c34)cc1)CC2 [4e, N-(4-(2-(6,7-dimethoxy-1,2,3,4-tetrahydroisoquinolin-2-yl)ethyl)phenyl)-2-fluoro-5-methoxyacridone-4-carboxamide]
logIC50 [1]: −0.21±0.08

COc1cc2c(cc1OC)CN(CCc1ccc(NC(=O)c3ccc([18F])c4c(=O)c5cccc(OC)c5[nH]c34)cc1)CC2 [[^18F]4b, 1-[^18F]fluoroelacridar]
total radioactivity in brain in the form of unchanged tracer ([2]; rat brain extracts, 40 min after injection, HPLC): > 90%
total radioactivity in the form of unchanged tracer, HPLC of SPE fraction 3 ([2]; rat plasma, 40 min sample): 72±27%
protein-bound in rat plasma [3]: 98.0±1.7%
brain activity uptake increase after unlabelled 1 (group 2 vs group 1) [4]: 9.5 times

COc1cc2c(cc1OC)CN(CCc1ccc(NC(=O)c3ccc(F)c4c(=O)c5cccc(OC)c5[nH]c34)cc1)CC2 [4b, N-(4-(2-(6,7-dimethoxy-1,2,3,4-tetrahydroisoquinolin-2-yl)ethyl)phenyl)-1-fluoro-5-methoxyacridone-4-carboxamide]
logIC50 [1]: 0.24±0.04
IC50 times higher than 1 ([1]; human, pH 7.4): about 4 times

COc1cc2c(cc1OC)CN(CCc1ccc(NC(=O)c3cc(OC)c(OC)cc3NC(=O)c3cnc4ccccc4c3)cc1)CC2 [tariquidar]
BCRP transport [5]: avid substrate of BCRP

COc1cc2c(cc1OC)CN(CCc1ccc(NC(=O)c3cccc4c(=O)c5cccc(OC)c5[nH]c34)cc1)CC2 [compound 1, elacridar]
dose at which brain uptake of [11C]1 started to increase [6]: greater than 0.1 mg/kg
half-maximum effect dose for increase of [11C]1 brain uptake [6]: 1.55 mg/kg
stimulation of ATPase activity [7]: does not stimulate
Maximal inhibitory effect (%) ([1]; human, pH 7.4): 100%
